Several values for one entry are separate records, joined by “and”; a condition that tells them apart may be missing. Equal values may be shown once.
Experiments:
Rattus norvegicus [1] = species on record: Rattus norvegicus; test: Lysozyme-conjugated prodrugs: in vitro stability in lysosomal lysate at pH 5; type: functional
Procedure, shortened: (§1)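 Lysosomes isolated from pooled male Wistar rat kidney cortex by differential centrifugation, then lysed by 10 freeze–thaw cycles in liquid N2. 100 μL lysate diluted to 1.0 mL with 0.1 M phosphate buffer, pH 5.0 or 7.4. Samples were deproteinized and analysed by RP-HPLC against an internal standard. Parent drug released after 24 h, as a percentage, mean of ≥2 incubations.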

Rattus norvegicus [2] = species on record: Rattus norvegicus; test: Lysozyme-conjugated prodrugs: in vitro stability in lysosomal lysate at pH 7.4; type: functional; procedure, shortened: as §1
Rattus norvegicus [3] = species on record: Rattus norvegicus; test: (§2) Lysozyme-conjugated prodrugs: in vitro stability at pH 7.4; type: functional
Procedure, shortened: (§3)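 Conjugate incubated 24 h in pH 5.0 buffer, pH 7.4 buffer, or plasma buffered at pH 7.4. Samples were deproteinized with ACN, MeOH or 2 N HCl, centrifuged, and analyzed by RP-HPLC against an internal standard. Release is % parent drug = parent/(parent + derivative) from IS-normalized peak-area ratios, mean of at least two separate incubations.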

Rattus norvegicus [4] = species on record: Rattus norvegicus; test: Lysozyme-conjugated prodrugs: in vitro stability in rat cortical homogenate at pH 5; type: functional
Procedure, shortened: (§4)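 Renal cortices from three male Wistar rats were perfused, pooled, homogenized in 0.3 M sucrose and lysed by 10 freeze–thaw cycles. Conjugate was incubated with 250 μL homogenate in 0.1 M phosphate buffer, pH 5.0 or 7.4, to 1.0 mL for 24 h. Samples were deproteinized and analyzed by HPLC with internal standard. Release is % parent compound, mean of ≥2 incubations.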

Rattus norvegicus [5] = species on record: Rattus norvegicus; test: Lysozyme-conjugated prodrugs: in vitro stability in rat cortical homogenate at pH 7.4; type: functional; procedure, shortened: as §4
Rattus norvegicus [6] = species on record: Rattus norvegicus; test: (§5) Lysozyme-conjugated prodrugs: in vitro stability at pH 5; type: functional; procedure, shortened: as §3
Rattus norvegicus [7] = species on record: Rattus norvegicus; test: as §2; type: functional; procedure, shortened: as §3; remark: listed apart in the source
Rattus norvegicus [8] = species on record: Rattus norvegicus; test: as §5; type: functional; procedure, shortened: as §3; remark: listed apart in the source
Rattus norvegicus [9] = species on record: Rattus norvegicus; test: as §2; type: functional; procedure, shortened: as §3; remark: listed apart in the source
Rattus norvegicus [10] = species on record: Rattus norvegicus; test: as §5; type: functional; procedure, shortened: as §3; remark: listed apart in the source
Rattus norvegicus [11] = species on record: Rattus norvegicus; test: as §5; type: ADME; procedure, shortened: as §3
Rattus norvegicus [12] = species on record: Rattus norvegicus; test: as §2; type: functional; procedure, shortened: as §3; remark: listed apart in the source
Rattus norvegicus [13] = species on record: Rattus norvegicus; test: as §2; type: functional; procedure, shortened: as §3; remark: listed apart in the source
Rattus norvegicus [14] = species on record: Rattus norvegicus; test: Lysozyme-conjugated prodrugs: in vitro stability in buffered plasma at pH 7.4; type: functional; procedure, shortened: as §3

Compound	Drug release (Rattus norvegicus [11])	Drug release (Rattus norvegicus [1])	Drug release (Rattus norvegicus [2])	Drug release (Rattus norvegicus [3])	Drug release (Rattus norvegicus [4])	Drug release (Rattus norvegicus [5])	Drug release (Rattus norvegicus [6])	Drug release (Rattus norvegicus [7])	Drug release (Rattus norvegicus [8])	Drug release (Rattus norvegicus [9])	Drug release (Rattus norvegicus [10])	Drug release (Rattus norvegicus [12])	Drug release (Rattus norvegicus [13])	Drug release (Rattus norvegicus [14])
Nc1ccc2ccccc2c1	–	Stable	Stable	Stable	Stable	Stable	Stable	–	–	–	–	–	–	–
Cc1cc(NS(=O)(=O)c2ccc(NC(=O)CC3=CC(=O)OC3=O)cc2)no1	100% and 80%	–	–	–	–	–	–	8%	84%	8%	84%	15% and 7%	7%	–
COc1ccc2c(c1)c(CC(=O)O)c(C)n2C(=O)c1ccc(Cl)cc1	–	Stable	–	Stable	Stable	Stable	Stable	–	–	–	–	–	–	Stable
COc1ccc2cc([C@H](C)C(=O)O)ccc2c1 [NAPROXEN]	0%	Stable	Stable	Stable	Stable	Stable	Stable	0%	0%	0%	0%	0%	0%	Stable
Nc1nc(N)c2nc(-c3ccccc3)c(N)nc2n1	–	–	–	Stable	Stable	Stable	Stable	–	–	–	–	–	–	–

Continued, in another order:

Drug release (Rattus norvegicus [11])	Compound	Drug release (Rattus norvegicus [1])	Drug release (Rattus norvegicus [2])	Drug release (Rattus norvegicus [3])	Drug release (Rattus norvegicus [4])	Drug release (Rattus norvegicus [5])	Drug release (Rattus norvegicus [6])	Drug release (Rattus norvegicus [7])	Drug release (Rattus norvegicus [8])	Drug release (Rattus norvegicus [9])	Drug release (Rattus norvegicus [10])	Drug release (Rattus norvegicus [12])	Drug release (Rattus norvegicus [13])	Drug release (Rattus norvegicus [14])
1%	COc1ccc2cc(C(C)C(=O)OCC(=O)O)ccc2c1 (centres undefined)	–	–	–	–	–	–	5%	81%	8%	45%	2%	8%	–
0.6%	COc1ccc2cc(C(C)C(=O)O[C@@H](C)C(=O)O)ccc2c1 (stereo in doubt; 1r)	–	–	–	–	–	–	3%	100%	15%	100%	1.4%	13%	–
0%	COc1ccc2cc(C(C)C(=O)NCCCC[C@H](N)C(=O)O)ccc2c1 (some centres undefined)	–	–	–	–	–	–	0%	0%	0%	0%	0%	0%	–
< 1%	COc1ccc2cc(C(C)C(=O)N[C@@H](Cc3ccc(O)cc3)C(=O)NCC(=O)NCC(=O)O)ccc2c1 (stereo in doubt; 1e)	–	–	–	–	–	–	<1%	<1%	<1%	<1%	<1%	<1%	–
< 1%	COc1ccc2cc(C(C)C(=O)N[C@@H](CC(C)C)C(=O)NCC(=O)NCC(=O)O)ccc2c1 (stereo in doubt; 1c)	–	–	–	–	–	–	<1%	<1%	<1%	<1%	<1%	<1%	–
< 1%	COc1ccc2cc(C(C)C(=O)NC(CC(C)C)C(=O)O)ccc2c1 (centres undefined)	–	–	–	–	–	–	<1%	<1%	<1%	<1%	<1%	<1%	–

Source: ChEMBL document CHEMBL1125422, “Low molecular weight proteins as carriers for renal drug targeting. Preparation of drug-protein conjugates and drug-spacer derivatives and their catabolism in renal cortex homogenates and lysosomal lysates” (J Med Chem, 1992)
